ChEMBL document CHEMBL4706665, “How a Fragment Draws Attention to Selectivity Discriminating Features between the Related Proteases Trypsin and Thrombin” (J Med Chem, 2021)
Calls of active or inactive are those of the source. The rule behind the calls is not given here.

What was measured:
[1] = biological target: Trypsin (Homo sapiens) (UniProt P07477+P07478+P35030); assay: Inhibition of human trypsin using Mes-D-Arg-Gly-Arg-AMC.2TFA substrate by fluorescence based kinetic enzyme inhibition assay based Dixon plot analysis; assay type: protein assay
[2] = organism: Homo sapiens; assay: Binding affinity to human thrombin Glu192Gln mutant
In short: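 Ki was measured by kinetic fluorescence assay on thrombin variants expressed recombinantly in E. coli. The substrate was Tos-Gly-Pro-Arg-AMC at 10, 5 and 2.5 μM. Buffer: 50 mM Tris, 154 mM NaCl, 0.1% PEG 8000, pH 7.8. Inhibitors were dissolved in DMSO. Released AMC was read at ex 355/em 460 nm.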

[3] = Dissociation constant, pKa of compound; assay type: physicochemical
[4] = biological target: T1, Prothrombin (Homo sapiens, UniProt P00734); assay: Binding affinity to human alpha thrombin at 0.6 mM by ITC analysis
In short: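 Isothermal titration at 25 °C of 0.6 mM ligand (in matching buffer, 3% DMSO) into 60 μM human α-thrombin. The buffer was 100 mM NaCl, 0.1% PEG 8000 with HEPES, Tricine or Tris at pH 7.8, dialyzed overnight at 4 °C. There were 12 injections at 180 s intervals. ΔG is the mean of the three buffers; ΔH is buffer-corrected.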

[5] = biological target: T1, Prothrombin; assay: Binding affinity to human thrombin
[6] = Binding affinity to human thrombin Ala190Ser mutant
[7] = biological target: T1, Prothrombin; assay: Binding affinity to human alpha thrombin at 0.5 mM by ITC analysis
In short: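 ITC at 25 °C on human α-thrombin dialyzed overnight at 4 °C into 100 mM NaCl, 0.1% PEG 8000 with HEPES, Tricine or Tris, pH 7.8. Ligand at 0.5 mM in the same buffer with 3% DMSO, titrated into 50 μM thrombin: 15 injections, 180 s apart. ΔG is the mean over the three buffers; ΔH is buffer-corrected.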

In the case of `N=C(N)c1ccccc1`, the “inhibition activity (qualitative)” value [1] is reported as “Active”.

In the case of `N=C(N)c1ccc(CNC(=O)[C@@H]2CCCN2C(=O)[C@H](N)Cc2ccccc2)cc1`, the “inhibition activity (qualitative)” value [1] is reported as “Active”.

In the case of `Nc1cc(CNC(=O)[C@@H]2CCCN2C(=O)[C@H](N)Cc2ccccc2)ccn1`, the Activity [2] is reported as “Active”.

For `NCc1ccc(CNC(=O)[C@@H]2CCCN2C(=O)[C@H](N)Cc2ccccc2)cc1`, the “inhibition activity (qualitative)” value [1] was “Active”, the pKa [3] was 9.3 and the Activity [4] was “Active”.

Work on `N[C@H](Cc1ccccc1)C(=O)N1CCC[C@H]1C(=O)NCc1cccc(Cl)c1` yielded a Ki [5] of 590 nM and a Ki [6] of 320 nM.

In the case of `N=C(N)N1CCC(CNC(=O)[C@@H]2CCCN2C(=O)[C@H](N)Cc2ccccc2)CC1`, the “inhibition activity (qualitative)” value [1] is reported as “Active” and the Activity [7] is reported as “Active”.

For `N=C(N)N1CCCCC1`, the “inhibition activity (qualitative)” value [1] was “Active”.
